We go through five compounds from ChEMBL document CHEMBL4725444, “Brain Permeable Tafamidis Amide Analogs for Stabilizing TTR and Reducing APP Cleavage” (ACS Med Chem Lett, 2020).

SMILES strings stand for the structures. Active and inactive are the calls of the source. The rule behind the calls is not given here.

Data set [1] deals with N2a695. Briefly: Inhibition of amyloid beta 42 production in mouse N2a695 cells at 10 uM incubated for 6 hrs by ELISA relative to control. The data set is classed as cell-based. Put shortly: (§1)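 Human APP695-expressing N2a695 cells (4.0 × 10^5–4.5 × 10^5 cells/mL, 90–95% confluent) given 10 μM final compound for 6 h at 37 °C, 5% CO2. Media assayed by human Aβ40/Aβ42 sandwich ELISA (Aβ40 media diluted 5–10×, Aβ42 undiluted); levels compared with DMSO vehicle. At least two experiments in duplicate or triplicate.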

A short description of data set [2]: Metabolic stability in CD1 mouse liver microsomes assessed as parent compound remaining at 1 uM measured after 1 hr by LC-MS/MS analysis relative to control. The format is ADME, Microsome. The settings on record: read-out: Stabilty. Put shortly: (§2)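 Compound at 1 or 10 μM incubated with mouse or human liver microsomes at 25 °C for 30 and 60 min; remaining parent quantified by LC-MS/MS.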

Data set [3] can be described thus: Plasma concentration in 5XFAD mouse at 50 mg/kg, po measured after 15 days by LC-MS/MS analysis. Particulars: time 15 day. The format is ADME, organism-based. Put shortly: (§3)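 Dosed via drinking water for 15 days (50 mg/kg) in 3-month-old 5xFAD mice, n = 3. Blood and brain tissue collected on day 15; parent amide and its hydrolysis product tafamidis quantified in plasma and brain extracts by LC-MS/MS.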

In data set [4] the test system is N2a695. Description: Inhibition of amyloid beta aggregation in mouse N2a695 cells measured for 4 hrs by fluorescence correlation spectroscopic analysis. The data set is classed as cell-based.
Data set [5] can be described thus: Metabolic stability in CD1 mouse liver microsomes assessed as parent compound remaining at 10 uM measured after 1 hr by LC-MS/MS analysis relative to control. The format is ADME, Microsome. The settings on record: read-out: Stabilty. Put shortly: as §2
A short description of data set [6]: Metabolic stability in CD1 mouse liver microsomes assessed as parent compound remaining at 10 uM measured after 0.5 hrs by LC-MS/MS analysis relative to control. The data set is classed as ADME, Microsome. The settings on record: read-out: Stabilty. Put shortly: as §2
Data set [7] in a line: Cytotoxicity against mouse N2a695 cells assessed as reduction in cell viability at 10 uM incubated for 24 hrs by MTT assay. Particulars: n2a695, 24 h. The format is cell-based. Put shortly: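 N2a cells exposed to 10 μM compound for 24 h; viable cell number determined by MTT assay.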
The nature of data set [8]: Brain concentration in 5XFAD mouse at 50 mg/kg, po measured after 15 days by LC-MS/MS analysis. Particulars: time 15 day, read-out: Ct. The data set is classed as ADME, organism-based. Put shortly:
as §3

For data set [9], the system named is N2a695. Briefly: Increase in APP fragmentation in mouse N2a695 cells at 10 uM incubated for 6 hrs by Western blot analysis. The format is functional, cell-based. Put shortly: (§4)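 N2a695 cells (4.0 × 10^5–4.5 × 10^5 cells/mL, 90–95% confluent) treated with 10 μM final compound for 6 h at 37 °C, 5% CO2. Lysates run on SDS-PAGE; membrane fixed with 0.25% glutaraldehyde in PBS, blocked in milk PBST, probed with RU369 (APP C-terminus antibody), HRP secondary, ECL detection; APP-CTF bands quantified versus DMSO control.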

Data set [10] concerns N2a695. Description: Inhibition of amyloid beta 40 production in mouse N2a695 cells at 10 uM incubated for 6 hrs by ELISA relative to control. The data set is classed as cell-based. Put shortly:
as §1

Data set [11] in a line: Metabolic stability in human liver microsomes assessed as parent compound remaining at 1 uM measured after 1 hr by LC-MS/MS analysis relative to control. The data set is classed as ADME, Microsome. Particulars: read-out: Stabilty. Put shortly:
as §2

Data set [12] addresses Transthyretin (Homo sapiens) (UniProt P02766). Briefly: Stabilization of recombinant dual FLAG-tagged wild type TTR (unknown origin) in plasma blood at < 30 uM incubated for 48 hrs by ion exchange chromatographic method. The format is cell-free. The settings on record: dose microM <30, time 48.0 hrs.
Data set [13] can be described thus: Metabolic stability in human liver microsomes assessed as parent compound remaining at 1 uM measured after 0.5 hrs by LC-MS/MS analysis relative to control. The format is ADME, Microsome. The settings on record: read-out: Stabilty. Put shortly: as §2
In data set [14] the test system is N2a695. Briefly: Increase in APP-CTF fragmentation in mouse N2a695 cells at 10 uM incubated for 6 hrs by Western blot analysis. The format is functional, cell-based. Put shortly:
as §4

Data set [15] relates to N2a695. Briefly: Effect on TTR-induced amyloid beta aggregation inhibition in mouse N2a695 cells measured for 4 hrs by fluorescence correlation spectroscopic analysis. The format is functional, cell-based.
Data set [16] can be described thus: Metabolic stability in mouse liver microsomes assessed as parent compound remaining after 0.5 hrs by LC-MS/MS analysis relative to control. The format is ADME, Microsome. Particulars: read-out: Stabilty. Put shortly:
as §2

Data set [17] in a line: Inhibition of gamma secretase in mouse N2a695 cells using Sb4 substrate incubated for 3 hrs by ELISA. The settings on record: N2a695, 3 h.

In the case of `O=C(c1ccc2nc(-c3cc(Cl)cc(Cl)c3)oc2c1)N1CCNCC1`, the inhibition in data set [1] and in [10] was 30% each time. Moreover, the figures for the remaining at 1 h, 1 µM in [2], in data set [5] and in data set [11] were 2.3%, 1.2% and 70.3%, respectively. For the same compound, the concentration at 360 h in [3] turned out to be 80 nM; in data set [8] it was 137 ng/g. In data set [4], the inhibition entry is “inactive”. Further, the remaining at 0.5 h, 1 µM came to 26.7% in data set [6], 75.4% in [13] and 15.1% in [16]. In addition, in [7], the Activity entry is on record as “Non-Toxic”. Further, the result in [9], in data set [12] and in data set [14] was Active. The result in data set [15] was inactive.
`O=C(NC1CCNCC1)c1ccc2nc(-c3cc(Cl)cc(Cl)c3)oc2c1`: the inhibition in data set [1] and in data set [10] was 30% each time. In addition, the Activity result in [7] is “Toxic”. The result in [9] and in data set [14] was Active.
As to `CN(C)CCNC(=O)c1ccc2nc(-c3ccc(C(F)(F)F)cc3)oc2c1`, the inhibition in data set [1] and in [10] was 30% throughout. For the same compound, the outcome in data set [9] and in data set [14] was Active.
In the case of `O=C(O)c1ccc2nc(-c3cc(Cl)cc(Cl)c3)oc2c1` [TAFAMIDIS], the concentration at 360 h stood at 5800 nM in data set [3] and 223 ng/g in data set [8]. In addition, the inhibition entry in [4] was “inactive”. In data set [17], this compound showed an IC50 greater than 30 µM. The result in data set [9], in [14] and in data set [15] was inactive. The result in data set [12] was Active. In addition, the Stability entry in [12] is on record as “Stable”.
Consider `O=C(c1ccc2nc(-c3ccc(C(F)(F)F)cc3)oc2c1)N1CCNCC1`, for which the inhibition in data set [1] and in data set [10] was 30% each time. Besides, in data set [7], the Activity result is reported as “Toxic”. Further, the result in [9] and in data set [14] was Active.
